In ChEMBL document CHEMBL1811814, “Synthesis and evaluation of indole, pyrazole, chromone and pyrimidine based conjugates for tumor growth inhibitory activities--development of highly efficacious cytotoxic agents” (Eur J Med Chem, 2010):

What was measured:
Assay type in all cases: functional
Design in all cases: scale not given: the % may be the effect or the level left
HOP-62 = assay: Growth inhibition of human HOP62 cells assessed tumor cell growth at 10^-5 M
Procedure, shortened: (§1)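 NCI 60-human-tumor-cell-line panel screen. Each compound was tested at a single concentration of 10^-5 M, and percent growth of tumor cells was recorded for each cell line. Growth inhibition was expressed from these percent-growth values.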

K562 = assay: Growth inhibition of human K562 cells assessed tumor cell growth at 10^-5 M; procedure, shortened: as §1
HCC 2998 = assay: Growth inhibition of human HCC2998 cells assessed tumor cell growth at 10^-5 M; procedure, shortened: as §1
HT-29 = assay: Growth inhibition of human HT-29 cells assessed tumor cell growth at 10^-5 M; procedure, shortened: as §1
MCF7 = assay: Growth inhibition of human MCF7 cells assessed tumor cell growth at 10^-5 M; procedure, shortened: as §1
KM12 = assay: Growth inhibition of human KM12 cells assessed tumor cell growth at 10^-5 M; procedure, shortened: as §1
OVCAR-3 = assay: Growth inhibition of human OVCAR3 cells assessed tumor cell growth at 10^-5 M; procedure, shortened: as §1
NCI/ADR-RES = assay: Growth inhibition of human NCI/ADR-RES cells assessed tumor cell growth at 10^-5 M; procedure, shortened: as §1
UACC-257 = assay: Growth inhibition of human UACC257 cells assessed tumor cell growth at 10^-5 M
Procedure, shortened: (§2)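 Single-dose screen at 10^-5 M across the 60 human tumor cell line panel, run to NCI standards. The value is the percent growth of each cell line in the presence of compound. Compounds active at this dose moved on to five-concentration testing (10^-4 to 10^-8 M).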

NCI-H226 = assay: Growth inhibition of human NCI-H226 cells assessed tumor cell growth at 10^-5 M; procedure, shortened: as §1
M14 = assay: Growth inhibition of human M14 cells assessed tumor cell growth at 10^-5 M; procedure, shortened: as §1
SK-MEL-5 = assay: Growth inhibition of human SK-MEL-5 cells assessed tumor cell growth at 10^-5 M; procedure, shortened: as §1
COLO 205 = assay: Growth inhibition of human COLO205 cells assessed tumor cell growth at 10^-5 M; procedure, shortened: as §1
MDA-MB-435 = assay: Growth inhibition of human MDA-MB-435 cells assessed tumor cell growth at 10^-5 M; procedure, shortened: as §1
SK-OV-3 = assay: Growth inhibition of human SKOV3 cells assessed tumor cell growth at 10^-5 M; procedure, shortened: as §1
BT-549 = assay: Growth inhibition of human BT549 cells assessed tumor cell growth at 10^-5 M; procedure, shortened: as §1
MDA-MB-231 = assay: Growth inhibition of human MDA-MB-231 cells assessed tumor cell growth at 10^-5 M; procedure, shortened: as §1
SW-620 = assay: Growth inhibition of human SW620 cells assessed tumor cell growth at 10^-5 M; procedure, shortened: as §2
SR = assay: Growth inhibition of human SR cells assessed tumor cell growth at 10^-5 M; procedure, shortened: as §2
SF-268 = assay: Growth inhibition of human SF268 cells assessed tumor cell growth at 10^-5 M; procedure, shortened: as §1
ACHN = assay: Growth inhibition of human ACHN cells assessed tumor cell growth at 10^-5 M; procedure, shortened: as §1
SNB-75 = assay: Growth inhibition of human SNB75 cells assessed tumor cell growth at 10^-5 M; procedure, shortened: as §2
SK-MEL-2 = assay: Growth inhibition of human SK-MEL-2 cells assessed tumor cell growth at 10^-5 M; procedure, shortened: as §1
OVCAR-8 = assay: Growth inhibition of human OVCAR8 cells assessed tumor cell growth at 10^-5 M; procedure, shortened: as §1
[1] = Growth inhibition of human […] cells assessed tumor cell growth at 10^-5 M; procedure, shortened: as §1
HCT-15 = assay: Growth inhibition of human HCT15 cells assessed tumor cell growth at 10^-5 M; procedure, shortened: as §1
OVCAR-4 = assay: Growth inhibition of human OVCAR4 cells assessed tumor cell growth at 10^-5 M; procedure, shortened: as §1
PC-3 = assay: Growth inhibition of human PC3 cells assessed tumor cell growth at 10^-5 M; procedure, shortened: as §1
SF-295 = assay: Growth inhibition of human SF295 cells assessed tumor cell growth at 10^-5 M; procedure, shortened: as §1
DU-145 = assay: Growth inhibition of human DU145 cells assessed tumor cell growth at 10^-5 M; procedure, shortened: as §1
MOLT-4 = assay: Growth inhibition of human MOLT4 cells assessed tumor cell growth at 10^-5 M; procedure, shortened: as §1
SNB-19 = assay: Growth inhibition of human SNB19 cells assessed tumor cell growth at 10^-5 M; procedure, shortened: as §2
NCI-H460 = assay: Growth inhibition of human NCI-H460 cells assessed tumor cell growth at 10^-5 M; procedure, shortened: as §1
786-0 = assay: Growth inhibition of human 786-0 cells assessed tumor cell growth at 10^-5 M; procedure, shortened: as §1
EKVX = assay: Growth inhibition of human EKVX cells assessed tumor cell growth at 10^-5 M; procedure, shortened: as §1
UO-31 = assay: Growth inhibition of human UO31 cells assessed tumor cell growth at 10^-5 M; procedure, shortened: as §2
HL-60(TB) = assay: Growth inhibition of human HL-60(TB) cells assessed tumor cell growth at 10^-5 M
Procedure, shortened: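 HL-60(TB), part of the 60-line panel, tested at a single concentration of 10^-5 M. The read-out is percent tumor cell growth relative to untreated growth.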

Malme-3M = assay: Growth inhibition of human MALME-3M cells assessed tumor cell growth at 10^-5 M; procedure, shortened: as §1
CCRF-CEM = assay: Growth inhibition of human CCRF-CEM cells assessed tumor cell growth at 10^-5 M; procedure, shortened: as §1
NCI-H23 = assay: Growth inhibition of human NCI-H23 cells assessed tumor cell growth at 10^-5 M; procedure, shortened: as §1
A549 = assay: Growth inhibition of human A549 cells assessed tumor cell growth at 10^-5 M; procedure, shortened: as §1
HOP-92 = assay: Growth inhibition of human HOP92 cells assessed tumor cell growth at 10^-5 M; procedure, shortened: as §1
A498 = assay: Growth inhibition of human A498 cells assessed tumor cell growth at 10^-5 M; procedure, shortened: as §1
U-251 = assay: Growth inhibition of human U251 cells assessed tumor cell growth at 10^-5 M; procedure, shortened: as §2
NCI-H322M = assay: Growth inhibition of human NCI-H322M cells assessed tumor cell growth at 10^-5 M; procedure, shortened: as §1
UACC-62 = assay: Growth inhibition of human UACC62 cells assessed tumor cell growth at 10^-5 M; procedure, shortened: as §2
T47D = assay: Growth inhibition of human T47D cells assessed tumor cell growth at 10^-5 M; procedure, shortened: as §2
RXF 393 = assay: Growth inhibition of human RXF393 cells assessed tumor cell growth at 10^-5 M; procedure, shortened: as §1
HCT-116 = assay: Growth inhibition of human HCT116 cells assessed tumor cell growth at 10^-5 M; procedure, shortened: as §1
[2] = Growth inhibition of human Hs 578T cells assessed tumor cell growth at 10^-5 M; procedure, shortened: as §1
CAKI-1 = assay: Growth inhibition of human Caki1 cells assessed tumor cell growth at 10^-5 M; procedure, shortened: as §1
MDA-MB-468 = assay: Growth inhibition of human MDA-MB-468 cells assessed tumor cell growth at 10^-5 M; procedure, shortened: as §1
SN12C = assay: Growth inhibition of human SN12C cells assessed tumor cell growth at 10^-5 M; procedure, shortened: as §1
OVCAR-5 = assay: Growth inhibition of human OVCAR5 cells assessed tumor cell growth at 10^-5 M; procedure, shortened: as §1
SF-539 = assay: Growth inhibition of human SF539 cells assessed tumor cell growth at 10^-5 M; procedure, shortened: as §1
LOX IMVI = assay: Growth inhibition of human LOXIMVI cells assessed tumor cell growth at 10^-5 M; procedure, shortened: as §1
IGROV-1 = assay: Growth inhibition of human IGROV1 cells assessed tumor cell growth at 10^-5 M; procedure, shortened: as §1
SK-MEL-28 = assay: Growth inhibition of human SK-MEL-28 cells assessed tumor cell growth at 10^-5 M; procedure, shortened: as §1
NCI-H522 = assay: Growth inhibition of human NCI-H522 cells assessed tumor cell growth at 10^-5 M; procedure, shortened: as §1
TK-10 = assay: Growth inhibition of human TK10 cells assessed tumor cell growth at 10^-5 M; procedure, shortened: as §2

CC1=NN(c2cccc(Cl)c2)C(=O)/C1=C\c1coc2ccccc2c1=O
Activity (HOP-62): 110.49%
Activity (K562): 109.12%
Activity (HCC 2998): 94.86%
Activity (HT-29): 114.92%
Activity (MCF7): 86.4%
Activity (KM12): 113.31%
Activity (OVCAR-3): 123.01%
Activity (NCI/ADR-RES): 87.3%
Activity (UACC-257): 98.36%
Activity (NCI-H226): 93.17%
Activity (M14): 63.48%
Activity (SK-MEL-5): 109.62%
Activity (COLO 205): 138.42%
Activity (MDA-MB-435): 110.64%
Activity (SK-OV-3): 103.95%
Activity (BT-549): 98.21%
Activity (MDA-MB-231): 98.59%
Activity (SW-620): 98.74%
Activity (SR): 96.27%
Activity (SF-268): 101.34%
Activity (ACHN): 96.23%
Activity (SNB-75): 94.9%
Activity (SK-MEL-2): 96.49%
Activity (OVCAR-8): 99.11%
Activity [1]: 72.35%
Activity (HCT-15): 92.73%
Activity (OVCAR-4): 99.9%
Activity (PC-3): 108.19%
Activity (SF-295): 127.24%
Activity (DU-145): 115.23%
Activity (MOLT-4): 102.14%
Activity (SNB-19): 102.59%
Activity (NCI-H460): 112.85%
Activity (786-0): 77.33%
Activity (EKVX): 110.36%
Activity (UO-31): 82.13%
Activity (HL-60(TB)): 106.16%
Activity (Malme-3M): 107.7%
Activity (CCRF-CEM): 97.52%
Activity (NCI-H23): 88.35%
Activity (A549): 102.67%
Activity (HOP-92): 91.19%
Activity (A498): 114.05%
Activity (U-251): 97.41%
Activity (NCI-H322M): 121.02%
Activity (UACC-62): 92.44%
Activity (T47D): 92.99%
Activity (RXF 393): 96.69%
Activity (HCT-116): 106.06%
Activity [2]: 96.45%
Activity (CAKI-1): 96.64%
Activity (MDA-MB-468): 106.03%
Activity (SN12C): 100.25%
Activity (OVCAR-5): 93.56%
Activity (SF-539): 95.06%
Activity (LOX IMVI): 92.97%
Activity (IGROV-1): 105.92%
Activity (SK-MEL-28): 109.94%

O=C1/C(=C\c2cn(C(=O)c3ccccc3)c3ccccc23)c2ccccc2N1c1c(Cl)cccc1Cl
Activity (HOP-62): 94.2%
Activity (NCI-H522): 90.9%
Activity (K562): 114.6%
Activity (HCC 2998): 101.6%
Activity (HT-29): 103.4%
Activity (MCF7): 95.7%
Activity (KM12): 111.3%
Activity (OVCAR-3): 116.1%
Activity (NCI/ADR-RES): 99.7%
Activity (UACC-257): 123.3%
Activity (NCI-H226): 94.8%
Activity (M14): 104.2%
Activity (SK-MEL-5): 107.1%
Activity (COLO 205): 122.5%
Activity (MDA-MB-435): 115.5%
Activity (SK-OV-3): 111.6%
Activity (BT-549): 106.5%
Activity (MDA-MB-231): 103.3%
Activity (SW-620): 104.6%
Activity (SR): 99.5%
Activity (SF-268): 99.9%
Activity (ACHN): 97.6%
Activity (SNB-75): 82.2%
Activity (SK-MEL-2): 102.9%
Activity (OVCAR-8): 113.1%
Activity [1]: 100.6%
Activity (HCT-15): 66.3%
Activity (OVCAR-4): 99.5%
Activity (PC-3): 71.8%
Activity (SF-295): 126.6%
Activity (DU-145): 119.5%
Activity (MOLT-4): 89.6%
Activity (NCI-H460): 111.1%
Activity (786-0): 90.7%
Activity (EKVX): 97.7%
Activity (UO-31): 76.9%
Activity (HL-60(TB)): 102.5%
Activity (Malme-3M): 106%
Activity (CCRF-CEM): 111.2%
Activity (NCI-H23): 97.2%
Activity (A549): 110%
Activity (HOP-92): 79.8%
Activity (A498): 102.8%
Activity (U-251): 88.4%
Activity (NCI-H322M): 111.9%
Activity (UACC-62): 95.4%
Activity (T47D): 92.4%
Activity (RXF 393): 150.7%
Activity (TK-10): 118.8%
Activity (HCT-116): 94%
Activity [2]: 107.3%
Activity (CAKI-1): 86.4%
Activity (MDA-MB-468): 97.7%
Activity (SN12C): 89.5%
Activity (OVCAR-5): 94.2%
Activity (SF-539): 104%
Activity (LOX IMVI): 97.6%
Activity (IGROV-1): 99.2%
Activity (SK-MEL-28): 113.4%
